Laboratory results taken from ChEMBL document CHEMBL4020842, “Discovery of N1-(4-((7-Cyclopentyl-6-(dimethylcarbamoyl)-7 H-pyrrolo[2,3- d]pyrimidin-2-yl)amino)phenyl)- N8-hydroxyoctanediamide as a Novel Inhibitor Targeting Cyclin-dependent Kinase 4/9 (CDK4/9) and Histone Deacetlyase1 (HDAC1) against Malignant Cancer” (J Med Chem, 2018).
Activity calls are given as the source filed them. No cut-off for these calls is given here.

What was measured:
[1] = target: Vascular endothelial growth factor receptor 3 (Homo sapiens, UniProt P35916); test: Inhibition of recombinant human N-terminal GST-tagged FLT4 (800-end residues) expressed in baculovirus infected sf21 cells
Chain of Vascular endothelial growth factor receptor 3 (P35916 whole entry): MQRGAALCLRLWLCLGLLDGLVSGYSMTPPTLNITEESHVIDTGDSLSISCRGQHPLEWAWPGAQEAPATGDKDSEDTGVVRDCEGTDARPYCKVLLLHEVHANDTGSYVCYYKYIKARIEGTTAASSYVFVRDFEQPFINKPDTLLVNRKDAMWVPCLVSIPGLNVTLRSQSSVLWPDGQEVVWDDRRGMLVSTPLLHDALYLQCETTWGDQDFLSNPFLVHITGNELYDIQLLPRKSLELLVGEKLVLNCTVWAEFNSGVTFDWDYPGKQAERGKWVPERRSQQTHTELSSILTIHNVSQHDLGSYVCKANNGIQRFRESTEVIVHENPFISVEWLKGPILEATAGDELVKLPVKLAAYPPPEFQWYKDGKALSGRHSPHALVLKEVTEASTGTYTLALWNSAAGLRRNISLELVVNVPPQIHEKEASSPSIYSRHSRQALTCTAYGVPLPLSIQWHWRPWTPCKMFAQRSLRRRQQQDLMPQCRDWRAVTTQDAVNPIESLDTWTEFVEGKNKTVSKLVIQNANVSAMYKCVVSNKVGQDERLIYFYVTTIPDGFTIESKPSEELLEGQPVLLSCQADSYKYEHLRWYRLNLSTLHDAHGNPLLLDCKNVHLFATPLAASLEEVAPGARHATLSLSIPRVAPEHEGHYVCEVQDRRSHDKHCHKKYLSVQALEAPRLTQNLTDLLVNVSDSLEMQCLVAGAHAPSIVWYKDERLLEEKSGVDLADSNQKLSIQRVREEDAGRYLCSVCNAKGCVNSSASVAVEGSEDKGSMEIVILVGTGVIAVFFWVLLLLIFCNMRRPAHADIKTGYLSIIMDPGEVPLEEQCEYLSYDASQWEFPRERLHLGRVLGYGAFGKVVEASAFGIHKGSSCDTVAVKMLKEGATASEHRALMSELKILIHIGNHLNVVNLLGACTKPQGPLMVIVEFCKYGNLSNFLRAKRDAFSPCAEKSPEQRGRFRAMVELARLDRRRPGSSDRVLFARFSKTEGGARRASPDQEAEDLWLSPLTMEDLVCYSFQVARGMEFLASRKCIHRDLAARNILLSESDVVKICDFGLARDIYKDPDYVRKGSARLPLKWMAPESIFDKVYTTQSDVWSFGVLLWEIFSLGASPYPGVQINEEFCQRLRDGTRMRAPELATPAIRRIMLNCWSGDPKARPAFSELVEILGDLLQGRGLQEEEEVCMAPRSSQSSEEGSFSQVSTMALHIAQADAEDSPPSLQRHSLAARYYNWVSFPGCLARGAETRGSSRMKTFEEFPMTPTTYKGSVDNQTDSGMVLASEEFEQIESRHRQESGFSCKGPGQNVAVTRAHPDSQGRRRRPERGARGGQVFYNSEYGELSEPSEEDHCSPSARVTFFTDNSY

[2] = system: NCI-H460; test: Induction of apoptosis in human NCI-H460 cells assessed as caspase-3 cleavage after 48 hrs by Western blot method; assay type: functional, cell-based
Outline: (§1)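 Cells were treated with or without test agent, alongside a control, for 48h. They were then lysed and analysed by Western blot for Bcl-2 protein and cleaved caspase 3.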

[3] = Cmax in Sprague-Dawley rat at 20 mg/kg, po administered as single dose by HPLC analysis; assay type: ADME, organism-based; set-up: dose 20 mg/kg, route oral; details: in vivo
[4] = system: Hep 3B2; test: Induction of apoptosis in human Hep3B cells assessed as live cells at 5 uM after 48 hrs by annexin V-FITC/propidium iodide staining based flow cytometry (reference value: 97.9%); assay type: functional
[5] = system: Hep 3B2; test: Induction of apoptosis in human Hep3B cells assessed as late apoptotic cells at 5 uM after 48 hrs by annexin V-FITC/propidium iodide staining based flow cytometry (reference value: 5.25%); assay type: functional
[6] = system: NCI-H460; test: Induction of apoptosis in human NCI-H460 cells assessed as necrotic cells at 1 uM after 48 hrs by annexin V-FITC/propidium iodide staining based flow cytometry (reference value: 1.34%); assay type: functional
[7] = system: Hep 3B2; test: Induction of apoptosis in human Hep3B cells assessed as early apoptotic cells at 5 uM after 48 hrs by annexin V-FITC/propidium iodide staining based flow cytometry (reference value: 1.91%); assay type: functional
[8] = AUC (0 to infinity) in Sprague-Dawley rat at 20 mg/kg, iv administered as single dose by HPLC analysis; assay type: ADME, organism-based; set-up: dose 20 mg/kg, route intravenous, time infinity; details: in vivo
[9] = system: MDA-MB-231; test: Induction of apoptosis in human MDA-MB-231 cells assessed as early apoptotic cells at 5 uM after 48 hrs by annexin V-FITC/propidium iodide staining based flow cytometry (reference value: 0.4%); assay type: functional
[10] = system: HepG2; test: Induction of apoptosis in human HepG2 cells after 48 hrs by annexin V-FITC/propidium iodide staining based flow cytometry; assay type: functional, cell-based
[11] = Tmax in Sprague-Dawley rat at 20 mg/kg, ip administered as single dose by HPLC analysis; assay type: ADME, organism-based; details: in vivo
[12] = target: CDK4/CDK9 (Homo sapiens) (UniProt P11802+P50750); test: Inhibition of CDK4/CDK9 in human A549 cells assessed as reduction in Rb phosphorylation at Ser807/811 residues at 1 uM after 48 hrs by Western blot method; assay type: cell-based
Chain of CDK4/CDK9 (Homo sapiens) (P11802 whole entry, looked up): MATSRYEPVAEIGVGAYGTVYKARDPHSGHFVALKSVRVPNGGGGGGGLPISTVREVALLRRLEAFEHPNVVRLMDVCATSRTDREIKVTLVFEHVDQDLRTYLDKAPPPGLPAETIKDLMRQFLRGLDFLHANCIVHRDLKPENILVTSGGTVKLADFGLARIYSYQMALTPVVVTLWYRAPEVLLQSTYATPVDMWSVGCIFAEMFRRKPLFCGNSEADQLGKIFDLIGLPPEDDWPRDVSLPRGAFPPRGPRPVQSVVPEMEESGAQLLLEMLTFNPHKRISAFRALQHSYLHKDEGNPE
Chain of CDK4/CDK9 (Homo sapiens) (P50750 whole entry, looked up): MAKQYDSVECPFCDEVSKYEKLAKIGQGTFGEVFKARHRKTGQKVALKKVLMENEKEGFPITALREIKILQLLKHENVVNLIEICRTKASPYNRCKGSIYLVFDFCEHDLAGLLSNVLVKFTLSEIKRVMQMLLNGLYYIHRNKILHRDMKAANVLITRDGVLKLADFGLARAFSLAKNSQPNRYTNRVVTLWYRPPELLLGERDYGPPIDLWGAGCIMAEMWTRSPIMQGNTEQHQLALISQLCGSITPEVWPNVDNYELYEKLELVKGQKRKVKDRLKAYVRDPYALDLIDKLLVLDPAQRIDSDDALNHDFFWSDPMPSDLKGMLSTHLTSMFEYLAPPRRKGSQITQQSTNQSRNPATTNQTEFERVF

[13] = system: NCI-H460; test: Induction of apoptosis in human NCI-H460 cells assessed as late apoptotic cells at 5 uM after 48 hrs by annexin V-FITC/propidium iodide staining based flow cytometry (reference value: 1.29%); assay type: functional
[14] = target: LIM domain kinase 1 (Homo sapiens, UniProt P53667); test: Inhibition of recombinant human N-terminal His6-tagged LIMK1 (285 to 638 residues) expressed in baculovirus infected sf21 cells
Chain of LIM domain kinase 1 (P53667 whole entry, the tested form may be a part): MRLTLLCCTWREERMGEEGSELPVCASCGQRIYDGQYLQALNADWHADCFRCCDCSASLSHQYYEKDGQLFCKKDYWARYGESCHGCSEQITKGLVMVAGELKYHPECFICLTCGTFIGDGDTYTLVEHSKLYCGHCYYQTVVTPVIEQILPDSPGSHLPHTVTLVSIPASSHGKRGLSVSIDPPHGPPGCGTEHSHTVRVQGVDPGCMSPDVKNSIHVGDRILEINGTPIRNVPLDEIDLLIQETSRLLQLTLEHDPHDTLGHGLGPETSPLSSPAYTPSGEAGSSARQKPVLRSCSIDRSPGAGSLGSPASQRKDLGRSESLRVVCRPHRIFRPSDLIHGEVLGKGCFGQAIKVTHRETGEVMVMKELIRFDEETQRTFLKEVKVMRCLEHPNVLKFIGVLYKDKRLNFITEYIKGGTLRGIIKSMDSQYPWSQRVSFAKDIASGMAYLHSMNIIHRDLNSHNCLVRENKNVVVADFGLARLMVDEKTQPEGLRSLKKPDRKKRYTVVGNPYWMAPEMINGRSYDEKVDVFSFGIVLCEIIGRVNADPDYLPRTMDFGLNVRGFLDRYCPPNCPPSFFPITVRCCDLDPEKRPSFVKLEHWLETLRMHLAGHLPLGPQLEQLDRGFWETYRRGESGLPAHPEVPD

[15] = system: T47D; test: Induction of apoptosis in human T47D cells after 48 hrs by Hoechst 33342 staining based assay; assay type: functional, cell-based
Outline: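 T47D cultures were incubated with test agent for 48h, then stained with Hoechst 33342. Apoptotic bodies were examined by imaging and compared with untreated cells.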

[16] = system: T47D; test: Cell cycle arrest in human T47D cells assessed as decrease in S-phase at 625 nM after 24 hrs by propidium iodide staining based flow cytometry; assay type: functional
Outline: (§2)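 Cells were exposed for 24 h to a range of concentrations (625 nM, 2.5 and 10 µM), with DMSO vehicle as control. They were then stained with propidium iodide and analysed by flow cytometry to obtain the percentages of cells in G0/G1, S and G2 phases.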

[17] = system: T47D; test: Induction of apoptosis in human T47D cells after 48 hrs by annexin V-FITC/propidium iodide staining based flow cytometry; assay type: functional, cell-based
[18] = system: A549; test: Induction of apoptosis in human A549 cells assessed as late apoptotic cells at 10 uM after 48 hrs by annexin V-FITC/propidium iodide staining based flow cytometry (reference value: 0.88%); assay type: functional
[19] = system: Hep 3B2; test: Induction of apoptosis in human Hep3B cells assessed as late apoptotic cells at 10 uM after 48 hrs by annexin V-FITC/propidium iodide staining based flow cytometry (reference value: 5.25%); assay type: functional
[20] = Clearance in Sprague-Dawley rat at 20 mg/kg, iv administered as single dose by HPLC analysis; assay type: ADME, organism-based; details: in vivo
[21] = system: MDA-MB-231; test: Downregulation of CDK4 protein expression in human MDA-MB-231 cells after 48 hrs by Western blot method; assay type: functional, cell-based
Outline: (§3)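 Treated cells were lysed and CDK4 and cyclin D1 protein levels were assessed by Western blot.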

[22] = system: MDA-MB-231; test: Cell cycle arrest in human MDA-MB-231 cells assessed as accumulation at G2 phase at 2.5 to 10 uM after 24 hrs by propidium iodide staining based flow cytometry; assay type: functional; outline: as §2
[23] = target: CDK3/Cyclin E (Homo sapiens) (UniProt P24864+Q00526); test: Inhibition of recombinant human full length C-terminal 6His-tagged CDK3/N-terminal GST-tagged Cyclin-E co-expressed in baculovirus infected sf21 cells at 1 uM relative to control
Chain of CDK3/Cyclin E (Homo sapiens) (P24864 whole entry, looked up): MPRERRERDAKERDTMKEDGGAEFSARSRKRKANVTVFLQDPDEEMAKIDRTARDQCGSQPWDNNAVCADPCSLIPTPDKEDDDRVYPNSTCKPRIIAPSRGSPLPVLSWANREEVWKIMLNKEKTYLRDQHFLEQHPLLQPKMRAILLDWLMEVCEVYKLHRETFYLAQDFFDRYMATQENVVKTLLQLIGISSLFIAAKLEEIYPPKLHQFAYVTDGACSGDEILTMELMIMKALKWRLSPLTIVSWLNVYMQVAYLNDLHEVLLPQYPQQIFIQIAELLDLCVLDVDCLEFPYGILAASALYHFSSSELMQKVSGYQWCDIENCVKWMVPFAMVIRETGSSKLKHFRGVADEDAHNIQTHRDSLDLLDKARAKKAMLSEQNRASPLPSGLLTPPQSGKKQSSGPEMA
Chain of CDK3/Cyclin E (Homo sapiens) (Q00526 whole entry, looked up): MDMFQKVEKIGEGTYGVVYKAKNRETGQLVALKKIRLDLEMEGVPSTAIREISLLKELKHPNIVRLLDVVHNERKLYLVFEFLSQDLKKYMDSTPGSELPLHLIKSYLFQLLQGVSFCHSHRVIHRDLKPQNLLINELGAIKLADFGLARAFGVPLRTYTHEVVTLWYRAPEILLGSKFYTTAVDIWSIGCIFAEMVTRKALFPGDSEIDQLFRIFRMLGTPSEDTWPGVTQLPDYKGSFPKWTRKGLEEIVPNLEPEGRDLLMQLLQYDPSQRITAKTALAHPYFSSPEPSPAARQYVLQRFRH

[24] = system: A549; test: Induction of apoptosis in human A549 cells assessed as live cells at 1 uM after 48 hrs by annexin V-FITC/propidium iodide staining based flow cytometry (reference value: 92.7%); assay type: functional
[25] = system: 4T1; test: Antitumor activity against mouse Fluc-labeled 4T1 cells implanted in Balb/c mouse assessed as reduction in tumor weight at 130 mg/kg, ip administered daily for 18 days measured after 8 to 25 days; assay type: functional, organism-based
Outline: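 Luciferase (Fluc) reporter introduced into 4T1 cells by lentiviral transduction. Cells implanted orthotopically into mammary fat pads of female BALB/c mice aged 6–8 weeks. Once tumours averaged 100 mm3, dosing was daily by IP injection. Bioluminescence imaging was done at days 8 and 25 to reflect viable tumour cell number. Tumour weight was recorded at study end.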

[26] = target: Histone deacetylase 1 (Homo sapiens, UniProt Q13547); test: Inhibition of HDAC1 in human A549 cells assessed as increase in acetylated-histone H3 level at 1 to 5 uM after 48 hrs by Western blot method; assay type: cell-based
Chain of Histone deacetylase 1 (Q13547 whole entry): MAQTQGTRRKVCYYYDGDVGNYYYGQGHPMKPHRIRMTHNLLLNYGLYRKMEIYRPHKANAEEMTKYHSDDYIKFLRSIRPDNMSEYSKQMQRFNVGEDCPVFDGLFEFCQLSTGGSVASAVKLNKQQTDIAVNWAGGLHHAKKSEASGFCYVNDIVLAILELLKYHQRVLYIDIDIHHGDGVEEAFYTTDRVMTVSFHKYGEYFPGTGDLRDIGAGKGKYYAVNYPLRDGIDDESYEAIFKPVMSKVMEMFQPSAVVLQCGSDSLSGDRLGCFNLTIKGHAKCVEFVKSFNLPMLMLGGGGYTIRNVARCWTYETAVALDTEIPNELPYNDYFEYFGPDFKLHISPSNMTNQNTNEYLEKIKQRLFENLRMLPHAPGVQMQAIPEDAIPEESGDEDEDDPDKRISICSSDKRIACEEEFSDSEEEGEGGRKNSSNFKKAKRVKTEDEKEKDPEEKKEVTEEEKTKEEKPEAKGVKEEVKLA

[27] = system: A549; test: Induction of apoptosis in human A549 cells assessed as live cells at 5 uM after 48 hrs by annexin V-FITC/propidium iodide staining based flow cytometry (reference value: 92.7%); assay type: functional
[28] = system: Hep 3B2; test: Induction of apoptosis in human Hep3B cells assessed as early apoptotic cells at 10 uM after 48 hrs by annexin V-FITC/propidium iodide staining based flow cytometry (reference value: 1.91%); assay type: functional
[29] = system: MDA-MB-231; test: Downregulation of Cyclin-D1 protein expression in human MDA-MB-231 cells after 48 hrs by Western blot method; assay type: functional, cell-based; outline: as §3
[30] = system: MDA-MB-231; test: Induction of apoptosis in human MDA-MB-231 cells assessed as caspase-3 cleavage after 48 hrs by Western blot method; assay type: functional, cell-based; outline: as §1
[31] = system: NCI-H460; test: Cell cycle arrest in human NCI-H460 cells assessed as accumulation at G0/G1 phase at 625 nM after 24 hrs by propidium iodide staining based flow cytometry; assay type: functional; outline: as §2
[32] = system: MDA-MB-231; test: Induction of apoptosis in human MDA-MB-231 cells assessed as necrotic cells at 5 uM after 48 hrs by annexin V-FITC/propidium iodide staining based flow cytometry (reference value: […]); assay type: functional

CN(C)C(=O)c1cc2cnc(Nc3ccc(NC(=O)CCCCCCC(=O)NO)cc3)nc2n1C1CCCC1
IC50 [1]: 43 nM
Activity [2]: Active
Cmax [3]: 137 ng/mL
Activity [4]: 81%
Activity [5]: 10.4%
Activity [6]: 1.25%
Activity [7]: 6.52%
AUC(0-inf) [8]: 6160 ng·h/mL
Activity [9]: 2.57%
Activity [10]: Dose-dependent effect
Tmax [11]: 15.7 min
inhibition [12]: Active
Activity [13]: 5.38%
IC50 [14]: 44 nM
Activity [15]: Active
Activity [16]: Active
Activity [17]: Dose-dependent effect
Activity [18]: 27.7%
Activity [19]: 15%
clearance [20]: 69 mL/min/kg
Activity [21]: Dose-dependent effect
Activity [22]: Active
inhibition [23]: 68%
Activity [24]: 90.9%
Activity [25]: Active
inhibition [26]: Active
Activity [27]: 80.5%
Activity [28]: 8.15%
Activity [29]: Dose-dependent effect
Activity [30]: Active
Activity [31]: Active
Activity [32]: 1.36%
